Measurements as given in ChEMBL document CHEMBL1124157, “Absolute configurations and pharmacological activities of the optical isomers of fluoxetine, a selective serotonin-uptake inhibitor” (J Med Chem, 1988).
pKi: −log10 of the molar value.

Experiments:
Format in all cases: functional
Mus musculus [1] = species: Mus musculus; assay: Ability to antagonize p-chloroamphetamine-induced depletion of brain serotonin in mouse
Method in brief: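 Male albino mice (16–20 g), groups of five; compound given ip as aqueous solution, then 1 h later p-chloroamphetamine HCl 20.6 mg/kg ip. Decapitation 6 h after that; whole brains frozen on dry ice, stored at -15 °C, serotonin measured by HPLC with electrochemical detection. ED50 from dose-response.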

Mus musculus [2] = species: Mus musculus; assay: Antagonistic activity against acetic acid induced abdominal constriction (writhing) in mice; settings: Abdomen
Method in brief: (§1)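 Male CF-1 mice (~20 g), fasted overnight, five per point, each used once. Drug given sc in distilled water, 10 mL/kg, 20 min before 0.6% acetic acid ip (10 mL/kg). Writhes counted for 10 min starting 5 min after acid. Percent inhibition versus same-day controls; ED50 by probit least-squares of log dose.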

Mus musculus [3] = assay: Antagonistic activity against acetic acid induced abdominal constriction (writhing) in mice, when administered in combination with 0.2 mg/kg of morphine; settings: Abdomen; method in brief: as §1
Mus musculus [4] = species: Mus musculus; assay: Inhibition of serotonin uptake carrier in mice
Rattus norvegicus = species: Rattus norvegicus; assay: Ability to antagonize saccharin-induced drinking (palatability-induced ingestion) in rats
Method in brief: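 Long-Evans hooded male rats (400–600 g, n=24), individually housed, given 2 h weekday access to 0.01 M sodium saccharin; water and chow free except 0.5 h before and during access. Drug ip, 1 mL/kg, 0.5 h before access. Intake expressed as ratio to nearest noninjection (Thursday) control, normalized to distilled-water group = 100%; mean of four to six rats; ED50 with 95% confidence limits.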

| SMILES | ED50 (Mus musculus [1]) [mg/kg] | ED50 (Mus musculus [2]) [mg/kg] | ED50 (Mus musculus [3]) [mg/kg] | pKi (Mus musculus [4]) | ED50 (Rattus norvegicus) [mg/kg] |
| --- | --- | --- | --- | --- | --- |
| CNCC[C@H](Oc1ccc(C(F)(F)F)cc1)c1ccccc1 | 2.1 | 25.7 | 5.7 | 7.48 | 4.9 |
| CNCC[C@@H](Oc1ccc(C(F)(F)F)cc1)c1ccccc1 [R-FLUOXETINE] | 1.2 | 15.3 | 3.6 | 7.68 | 6.1 |
